The record followed here is ChEMBL document CHEMBL1155299, “Design, syntheses, and evaluation of Taspase1 inhibitors” (Bioorg Med Chem Lett, 2009).

In test [1] the target is T1, Threonine aspartase 1 (Homo sapiens) (UniProt Q9H6P5).
T1 sequence (whole entry): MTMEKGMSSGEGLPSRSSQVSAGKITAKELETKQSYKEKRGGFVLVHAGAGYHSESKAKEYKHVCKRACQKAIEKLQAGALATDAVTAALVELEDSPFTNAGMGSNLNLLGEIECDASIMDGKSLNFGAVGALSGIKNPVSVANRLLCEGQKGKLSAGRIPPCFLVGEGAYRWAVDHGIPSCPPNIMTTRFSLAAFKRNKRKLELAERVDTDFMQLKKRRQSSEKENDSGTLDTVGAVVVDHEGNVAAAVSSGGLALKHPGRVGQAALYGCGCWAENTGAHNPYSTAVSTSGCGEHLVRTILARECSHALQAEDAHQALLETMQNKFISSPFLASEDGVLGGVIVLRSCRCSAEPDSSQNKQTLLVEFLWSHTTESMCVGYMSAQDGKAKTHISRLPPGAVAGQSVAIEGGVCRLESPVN
The experiment in a line: Inhibition of recombinant Taspase 1 assessed as loss of processing and accumulation of full length p45 fragment by radiographic in vitro cleavage assay added 30 mins before translated p45MLL. The method in brief: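 Substrate was a p45MLL fragment (residues 2,500–2,800) with the CS1 site mutated to block cleavage there. It was made by in vitro translation as 35S-labelled protein, exposed to Taspase1, and cleavage was followed by radiography.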

Another test has as its target T2, Threonine aspartase 1 (Homo sapiens, UniProt Q9H6P5).
T2 sequence (Q9H6P5 whole entry): T1 sequence (whole entry)
Nature of the test: Inhibition of recombinant Taspase 1 assessed as accumulation of emitted fluorescence by FRET assay.

Test [2] deals with T1, Threonine aspartase 1 (Homo sapiens). The experiment in a line: Inhibition of recombinant Taspase 1 assessed as accumulation of emitted fluorescence at 100 uM by FRET assay.

Active and inactive are the calls of the source. The rule behind the calls is not given here. Peptide text beside a SMILES is read from it. Bounds are passed on as bounds.

Consider `CC[C@H](C)[C@H](NC(C)=O)C(=O)N[C@@H](CO)C(=O)N[C@@H](CCC(N)=O)C(=O)N[C@@H](CC(C)C)C(=O)N[C@@H](CC(=O)C1(C)CO1)C(=O)O` (some centres undefined) (HELM PEPTIDE1{[ac].I.S.Q.L.[CC1(C(=O)C[C@H](N[*:1])C(=O)O)CO1]}$$$$V2.0), for which the outcome in test [1] was Active.
For the compound `CC[C@H](C)[C@H](NC(C)=O)C(=O)N[C@@H](CO)C(=O)N[C@@H](CCC(N)=O)C(=O)N[C@@H](CC(C)C)C(=O)N[C@@H](C/C=C/C(C)=O)C(=O)O` (HELM PEPTIDE1{[ac].I.S.Q.L.[CC(=O)/C=C/C[C@H](N[*:1])C(=O)O]}$$$$V2.0), the IC50 (in general, the concentration at which inhibition is half-maximal) at Threonine aspartase 1 turned out to be 63.4 µM. Besides, the result in test [1] was Active.
`CC[C@H](C)[C@H](NC(C)=O)C(=O)N[C@@H](CO)C(=O)N[C@@H](CCC(N)=O)C(=O)N[C@@H](CC(C)C)C(=O)N[C@@H](C/C=C/S(C)(=O)=O)C(=O)O` (HELM PEPTIDE1{[ac].I.S.Q.L.[CS(=O)(=O)/C=C/C[C@H](N[*:1])C(=O)O]}$$$$V2.0): at Threonine aspartase 1, the IC50 was more than 100 µM. For the same compound, the result in test [1] was Active.
Turning to `CC[C@H](C)[C@H](NC(C)=O)C(=O)N[C@@H](CO)C(=O)N[C@@H](CCC(N)=O)C(=O)N[C@@H](CC(C)C)C(=O)N[C@H](/C=C/S(C)(=O)=O)CC(=O)O` (HELM PEPTIDE1{[ac].I.S.Q.L.[CS(=O)(=O)/C=C/[C@H](CC(=O)O)N[*:1]]}$$$$V2.0), in test [1], the result was Active.
As for `CCCC[C@H](NC(=O)[C@H](CC(C)C)NC(=O)[C@H](CCC(N)=O)NC(=O)[C@H](CO)NC(=O)[C@@H](NC(C)=O)[C@@H](C)CC)C(=O)O` (HELM PEPTIDE1{[ac].I.S.Q.L.[Nle]}$$$$V2.0), in test [2], the result was inactive.
For the compound `CC[C@H](C)[C@H](NC(C)=O)C(=O)N[C@@H](CO)C(=O)N[C@@H](CCC(N)=O)C(=O)N[C@@H](CC(C)C)C(=O)NC1CB(O)OC1=O` (some centres undefined) (HELM PEPTIDE1{[ac].I.S.Q.L.[O=C1OB(O)CC1N[*:1]]}$$$$V2.0), the outcome in test [2] was inactive.
Consider `CCCC[C@H](NC(=O)[C@H](CC(C)C)NC(=O)[C@H](CCC(N)=O)NC(C)=O)C(=O)O` (HELM PEPTIDE1{[ac].Q.L.[Nle]}$$$$V2.0), for which the result in test [2] was inactive.
